Screening data from PubChem.
UBC13 inh: human UBC13 polyubiquitination inhibition; inhibition, % at 20 µM; P61088; UBC13 polyubiquitin chain formation, TR-FRET; 330,000 compounds, 0.47% hits; AID 485273; in the data active means inhibition above about 45%, passing the limit was not always enough; inconclusive means no clear call, values can overlap the other calls
UBC9 SUMO inh: blocks human SUMOylation mediated by UBC9. P63279. HTRF SUMOylation assay, SAE1/SAE2 + UBC9, in vitro. inhibition, % at 35 µM. 290,000 compounds, 0.36% hits; in the data active means inhibition above about 50%, passing the limit was not always enough; inconclusive means no clear call, values can overlap the other calls
Target sequence (P63279 whole entry, looked up): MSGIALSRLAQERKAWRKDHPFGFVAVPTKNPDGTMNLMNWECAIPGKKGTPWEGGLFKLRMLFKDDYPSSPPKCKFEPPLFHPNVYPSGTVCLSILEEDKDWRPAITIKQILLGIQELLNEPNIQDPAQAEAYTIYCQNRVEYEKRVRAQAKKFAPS
RBBP9 inh: blocks human serine hydrolase RBBP9; O75884; recombinant RBBP9, FP-Rh probe fluorescence polarization; inhibition, % at 7.94 µM; 220,000 compounds, 0.2% hits; AID 1515;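 active means inhibition above the campaign mean of all tested compounds plus 3 SD, cut at about 14% in these data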;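 further: plate controls were DMSO wells with RBBP9 for no effect and wells lacking RBBP9 protein for full effect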
Target sequence (O75884 whole entry, looked up): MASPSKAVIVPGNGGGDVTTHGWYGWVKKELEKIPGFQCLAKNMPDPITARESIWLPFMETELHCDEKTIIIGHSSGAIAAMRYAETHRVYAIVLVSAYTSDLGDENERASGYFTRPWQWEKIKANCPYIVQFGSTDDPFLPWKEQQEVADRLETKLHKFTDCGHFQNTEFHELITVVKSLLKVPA
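Measured by: FP readout at 525/598 nm; material: recombinant human RBBP9; also added: Serine-hydrolase probe FP-Rh, 375 nM pre-mixing; medium: Tris buffer pH 8.0, NaCl, Pluronic; replication: one well per compound; doses: one concentration, 7.94 µM nominal, 0.794% DMSO; timing: preincubation 30 min plus labeling 45 min at 25 °C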
PREPL inh: human PREPL enzyme inhibition | Q4J6C6 | 320,000 compounds, 0.68% hits | inhibition, % at 5.96 µM | recombinant PREPL, fluorescence polarization activity-based probe; in the data active means inhibition above about 43%;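 further: 0% = enzyme with DMSO and 100% = wells lacking enzyme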
ALR inh: human ALR oxidase inhibition via reduced H2O2. purified ALR, DTT oxidation, H2O2 HRP-luminol luminescence. 290,000 compounds, 3.8% hits. inhibition, % (no concentration beside the values). AID 485317. P55789;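 active means mean replicate inhibition above about 79%, with every replicate also reaching it, limit read from the data; inconclusive means only one of the two criteria met; inactive means mean below limit and not every replicate reaching it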
Rin1 Abl inh: inhibitors of human Rin1-Abl protein interaction. inhibition, % at 7.35 µM. 360,000 compounds, 0.4% hits. TR-FRET Rin1/Abl binding, biochemical. P00519+Q13671; in the data active means inhibition above about 5%, passing the limit was not always enough
Casp3 counter: caspase-3 inhibition (UBC13 counter-screen) | Recombinant caspase-3, Caspase-Glo 3/7 luminescence, 60 min | AID 488856 | shares compounds with UBC13 inh | inhibition, % at 20 µM | 1,400 compounds, 4% hits;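 active means mean inhibition across replicates above about 26%, limit read from the data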;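 further: plate controls were DMSO with caspase-3 for no effect and DMSO wells lacking enzyme for full effect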
Target sequence (P42574 whole entry, looked up): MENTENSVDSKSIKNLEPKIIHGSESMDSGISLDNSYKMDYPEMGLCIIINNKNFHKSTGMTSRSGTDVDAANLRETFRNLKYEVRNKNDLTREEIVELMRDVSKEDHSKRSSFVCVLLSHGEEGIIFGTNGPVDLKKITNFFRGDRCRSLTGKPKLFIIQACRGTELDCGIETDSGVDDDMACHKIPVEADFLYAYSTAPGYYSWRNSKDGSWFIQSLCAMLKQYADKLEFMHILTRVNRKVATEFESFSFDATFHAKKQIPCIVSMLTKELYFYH
UBC13 conf: confirmation of human UBC13 polyubiquitin inhibitors | shares compounds with UBC13 inh | UBC13 polyubiquitination, TR-FRET, biochemical | inhibition, % at 10 µM | 1,400 compounds, 68% hits | AID 488859; in the data active means inhibition above about 45%; inconclusive means no clear call, values can overlap the other calls
Starred values were filed as active, the others as inactive; ? = inconclusive; . = no result shown. An excerpt weighted towards active compounds, which were near 4.3% of everything screened.

SMILES	UBC13 inh	UBC9 SUMO inh	RBBP9 inh	PREPL inh	ALR inh	Rin1 Abl inh	Casp3 counter	UBC13 conf
CN1CCN(C(=O)C2CCN(c3ncnc4c3nc3n4CCCCC3)CC2)CC1	86*	8	.	-2	-7	2	5	101*
NC1=NC[C@@H](Cc2ccc(O)cc2)N1CCCCC1CCCCC1	66*	16	.	4	-5	2	-1	41
CCc1ccc(-n2cccc2/C=C2/C(=N)N3C(=NC2=O)SN=C3S(C)(=O)=O)cc1	-13	50	-19	1	58	-2	.	.
O=C(CCl)Nc1cccc(-c2cnc3ccccc3n2)c1	-13	2	-7	-21	-12	-1	.	.
Cn1nccc1C(=O)N1CCCC(Nc2ccc(F)cc2)C1 (centres undefined)	-2	-15	.	10	72	4	.	.
O=C(NC1CCCCC1)C1CCN(C(=O)c2ccc(Cl)cc2)CC1	2	6	.	-1	49	1	.	.
O=C(CSCc1ccc([N+](=O)[O-])cc1)N/N=C/c1ccncc1	68*	11	-4	-6	-33	0	-5	75*
CCOC(=O)c1cc(-c2ccncc2)nc2c1c(C)nn2C	113*	38	-5	7	-14	-2	-2	?
C=CCCCCCCCCC(=O)N1CCN(c2cc3c(cc2F)c(=O)c(C(=O)O)cn3CC)CC1	47*	8	.	14	-31	2	-2	16
O=C(Nc1ccccn1)c1cc(-c2ccc(Cl)s2)nc2ccccc12	47*	.	.	5	0	4	1	?
CCN1CCN(C(=O)c2cc(-c3ccco3)nc3ccccc23)CC1	52*	.	.	16	0	-3	4	32
CCCCOc1ccc(-c2cnc3ccccc3n2)cc1	54*	-9	-6	-8	-11	1	93*	?
CCN(CCCNC(=O)CNC(=O)Cn1cnc2ccccc2c1=O)c1cccc(C)c1	0	16	-6	0	.	1	.	.
O=C(NCCCN1CCOCC1)c1ccc(Br)s1	15	3	-1	2	4	-4	.	.
N#C/C(=C/c1cc(Cl)c(O)c(Cl)c1)C(=O)N1CCCCC1	10	12	.	-1	37	-2	.	.
CC(=O)Nc1ccc2c(c1)NC(=O)CC2	5	8	-3	1	-8	-1	.	.
CCC(=O)NC(C)c1cc(Cl)c2ccccc2c1O (centres undefined)	51*	.	.	12	10	1	0	34
COc1ccc(CCNC(=O)C2COc3ccccc3O2)cc1OC (centres undefined)	.	.	.	.	.	4	.	.
COc1ccc(N(C(=O)c2snc(C(N)=O)c2N)C(C(=O)NC2CCCC2)c2ccc3ncccc3c2)cc1 (centres undefined)	48*	16	.	26	.	-1	-1	48*
COc1ccc(N2C(=O)CSC2c2ccccc2F)c(OC)c1 (centres undefined)	2	7	.	-14	-6	3	.	.
Cc1cccc(NC(=O)c2cc(-c3ccc(C)s3)nc3ccccc23)n1	47*	24	-15	-2	-3	2	3	40
CCNC(C(=O)c1c[nH]c2c(CC)cccc12)c1ccccc1 (centres undefined)	50*	11	.	-24	7	3	-1	64*
CCOC(=O)c1ccc(NC(=O)c2nc[nH]c2C(=O)N[C@H](C)c2ccccc2)cc1	70*	-9	.	-1	4	2	-3	34
O=[N+]([O-])c1c(-c2cn[nH]c2)n[nH]c1-c1cn[nH]c1	56*	15	-3	1	-7	-2	4	53*
CCCCN(CC)CCCNC(=O)c1cc2c(=O)n(C)c3ccccc3c2n1C	49*	12	-6	-43	4	-2	-4	36
SMILES	UBC13 inh	UBC9 SUMO inh	RBBP9 inh	PREPL inh	ALR inh	Rin1 Abl inh	Casp3 counter	UBC13 conf
c1ccc2c(-c3ccc(OCCN4CCCCC4)cc3)c(-c3ccsc3)sc2c1	58*	.	.	-4	-3	1	-3	56*
CC(=O)NC(c1cccs1)c1cc(Cl)c2ccccc2c1O (centres undefined)	71*	.	.	11	41	-1	-2	58*
CCN1CCN(C(=S)c2ccc(-c3ccccc3)cc2)CC1	-10	7	-6	-9	-8	7	.	.
Cc1c(CCOC(=O)c2ccc(Cl)cc2Cl)sc[n+]1CC(=O)c1ccc(Br)cc1	67*	.	.	-18	23	0	1	67*
Cc1cc(NC(=O)c2cccnc2)ccc1Br	-4	-1	.	4	69	1	.	.
Oc1[nH]c2ccccc2c1C=Nc1ccccc1	-22	5	-6	30	.	-5	.	.
Oc1ccc2ccccc2c1CNc1ccccn1	56*	12	.	-27	19	-2	-2	49*
Nc1cc(=O)[nH]c(SCC(=O)Nc2ccc(N3CCCCC3)cc2)n1	-5	.	.	4	?	2	.	.
O=C(NNC(=S)NC(=O)c1ccccc1[N+](=O)[O-])c1ccccc1[N+](=O)[O-]	26	-48	-5	-6	-2	0	.	.
CCCCOc1ccc(Cl)cc1Nc1nc(NCCO)nc(N2CCCC2)n1	60*	.	.	7	-3	3	-4	19
Cc1ccc(C(=O)NNC(=S)NC(=O)c2ccccc2)cc1	-34	.	.	15	29	-3	.	.
O=c1cc(-c2ccccc2)[nH]n2cnnc12	5	5	.	4	-5	0	.	.
COc1ccc(C(=O)c2c3ccc([N+](=O)[O-])cc3[n+]([O-])n2CCCC(N)=O)cc1	-28	.	.	6	-81	-1	.	.
CN(C)C(=O)CCc1ccc2c3c([nH]c2c1)[C@]1(CCc2ccccc2)[C@@H](C(=O)N2CCCCC2)C[C@H](CC(=O)NC(C)(C)C)C(=O)N1CC3	.	.	.	.	.	-2	.	.
O=C(CSCc1ccc([N+](=O)[O-])cc1)N/N=C/c1cccnc1	86*	22	-8	-7	-1	4	-1	96*
CN(C)CC1C2CCC(C2)C1O (centres undefined)	.	.	.	.	.	1	.	.
NC(=O)c1ccc(Cn2c(C(=O)c3cc(Cl)c(N)c(Cl)c3)c3ccccc3[n+]2[O-])cc1	98*	.	.	-1	-17	-1	0	95*
